Data published in ChEMBL document CHEMBL3244385, “Antitumor anthracycline antibiotics. Structure-activity and structure-cardiotoxicity relationships of rubidazone analogues” (J Med Chem, 1978).

Key:
[1] = Dissociation constant, pKa of Ar-COOH group of the compound; assay type: physicochemical
[2] = species on record: Rattus norvegicus; assay: Cardiotoxicity in rat ECG model; conditions: in vivo
[3] = test system: P388; assay: In vivo antitumor activity against mouse P388 cells allografted in BDF/CDF mouse assessed as host survival time at 4 mg/kg, ip administered on days 1 to 9 relative to control; assay type: functional; conditions: route intraperitoneal
Summary of the method: (§1)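 P-388 lymphocytic leukemia, 10⁶ cells injected ip into BDF or CDF mice on day 0; drug given ip daily on days 1-9 at the stated dose. Read-out T/C: average survival time of treated mice as percent of untreated controls. Assays run by NCI Drug Research and Development Program.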

[4] = test system: P388; assay: In vivo antitumor activity against mouse P388 cells allografted in BDF/CDF mouse assessed as host survival time at 1 mg/kg, ip administered on days 1 to 9 relative to control; assay type: functional; conditions: route intraperitoneal; summary of the method: as §1
[5] = test system: Calf thymus DNA; assay: Binding affinity to calf thymus DNA assessed as change in melting temperature at 5 uM by spectrophotometer analysis; assay type: nucleic-acid assay; conditions: Bos taurus
Summary of the method: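 Drug dissolved in Me2SO, diluted with buffer, then mixed with calf thymus DNA. Final mix: 0.01 M phosphate pH 7, 5×10^-5 M DNA, 5×10^-6 M drug, 10^-5 M EDTA, 5% Me2SO. Absorbance at 259 nm recorded every 30 s while heating at 18 °C/h. Tm is the midpoint of the corrected curve; the shift is taken against DNA alone.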

[6] = test system: P388; assay: In vivo antitumor activity against mouse P388 cells allografted in BDF/CDF mouse assessed as host survival time at 0.25 mg/kg, ip administered on days 1 to 9 relative to control; assay type: functional; conditions: route intraperitoneal; summary of the method: as §1
[7] = test system: P388; assay: In vivo antitumor activity against mouse P388 cells allografted in BDF/CDF mouse assessed as host survival time at 0.125 mg/kg, ip administered on days 1 to 9 relative to control; assay type: functional; conditions: route intraperitoneal; summary of the method: as §1
[8] = test system: P388; assay: In vivo antitumor activity against mouse P388 cells allografted in BDF/CDF mouse assessed as host survival time at 0.5 mg/kg, ip administered on days 1 to 9 relative to control; assay type: functional; conditions: route intraperitoneal; summary of the method: as §1
[9] = Half life in 0.01 M phosphate buffer at 10 uM at pH 7.4 at 50 degC; assay type: physicochemical
Summary of the method: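 Drug at 1×10^-5 M in 0.01 M phosphate, pH 7.4, 50 °C, no DNA. Absorbance followed continuously for 3 h at a drug-specific wavelength (345 or 259 nm). Buffer baseline subtracted. Data fit to A = ΣA0 + c·e^(-kt), with ΣA0 the absorbance of daunorubicin plus the […], and t1/2 derived from the fit.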

[10] = test system: P388; assay: In vivo antitumor activity against mouse P388 cells allografted in BDF/CDF mouse assessed as host survival time at 8 mg/kg, ip administered on days 1 to 9 relative to control; assay type: functional; conditions: route intraperitoneal; summary of the method: as §1
[11] = test system: L1210; assay: Inhibition of DNA synthesis in mouse L1210 cells; assay type: functional; conditions: read-out: ED50 (the source's name)
[12] = species on record: Rattus norvegicus; assay: Cardiotoxicity in rat ECG model relative to adriamycin; conditions: in vivo
[13] = test system: P388; assay: In vivo antitumor activity against mouse P388 cells allografted in BDF/CDF mouse assessed as host survival time at 2 mg/kg, ip administered on days 1 to 9 relative to control; assay type: functional; conditions: route intraperitoneal; summary of the method: as §1
[14] = test system: L1210; assay: Inhibition of RNA synthesis in mouse L1210 cells; assay type: functional; conditions: read-out: ED50 (the source's name)
[15] = test system: P388; assay: In vivo antitumor activity against mouse P388 cells allografted in BDF/CDF mouse assessed as host survival time at 16 mg/kg, ip administered on days 1 to 9 relative to control; assay type: functional; conditions: route intraperitoneal; summary of the method: as §1
[16] = Partition coefficient, log P of the compound; assay type: physicochemical; conditions: octanol/water
[17] = Drug metabolism in 0.01 M phosphate buffer assessed as hydrolysis rate after 3 hrs at 50 degC

Compound: COc1cccc2c1C(=O)c1c(O)c3c(c(O)c1C2=O)C[C@@](O)(/C(C)=N/NC(=O)c1ccc(Cl)cc1)C[C@@H]3O[C@H]1C[C@H](N)[C@H](O)[C@H](C)O1.Cl
- pKa [1]: 4.03
- MCCD [2]: 48 mg/kg
- T/C [3]: 211%
- T/C [4]: 145%
- ΔTm [5]: 11.4 °C
- T/C [6]: 145%
- T/C [7]: 110%
- T/C [8]: 139%
- half-life at 10 µM [9]: 37 min
- T/C [10]: 109%
- EC50 [11]: 1900 nM
- Ratio [12]: 3.5
- T/C [13]: 163%
- EC50 [14]: 1000 nM
- T/C [15]: 63%
- logP [16]: 1.75
- Drug metabolism [17]: metabolite_detected
